Test results as given in ChEMBL document CHEMBL3124880, “4-(3-Chloro-5-(trifluoromethyl)pyridin-2-yl)-N-(4-methoxypyridin-2-yl)piperazine-1-carbothioamide (ML267), a potent inhibitor of bacterial phosphopantetheinyl transferase that attenuates secondary metabolism and thwarts bacterial growth” (J Med Chem, 2014).
Calls of active or inactive are those of the source. The rule behind the calls is not given here.

Assays:
[1] = Inhibition of Bacillus subtilis Sfp-PPTase using rhodamine-CoA/BHQ-2-YbbR as substrate preincubated for 15 mins followed by substrate addition by HTS assay
HepG2 = test: Cytotoxicity against human HepG2 cells assessed as cellular ATP content after 48 hrs by CellTiter-Glo assay; assay type: cell-based; conditions: HepG2, 48 h
Procedure, shortened: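 HepG2 cells exposed to compound; viability read as cellular ATP by luciferase-coupled CellTiter-Glo.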

[2] = Inhibition of Bacillus subtilis AcpS-PPTase using rhodamine-CoA/BHQ-2-YbbR as substrate preincubated for 15 mins followed by substrate addition by HTS assay
Procedure, shortened: (§1)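 AcpS-PPTase at 100 nM final in 50 mM HEPES-Na pH 7.6, 10 mM MgCl2, 0.01% Nonidet P-40, 0.01% BSA; compound preincubated 15 min at room temperature, then rhodamine-CoA (5 μM final) and BHQ-2-YbbR (12.5 μM final) added. Fluorescence read (525 ex/598 em) at start and after 60 min; difference gives rate.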

Bacillus subtilis [3] = test: Antibacterial activity against Bacillus subtilis HM489 assessed as cellular ATP content after 5 hrs by BacTiter-Glo assay; assay type: functional, organism-based; conditions: HM489, 5 h
[4] = Inhibition of AcpS-PPTase (unknown origin); procedure, shortened: as §1
[5] = molecular target: T1, L-aminoadipate-semialdehyde dehydrogenase-phosphopantetheinyl transferase (Homo sapiens) (UniProt Q9NRN7); test: Inhibition of human PPTase up to 125 uM by gel-based fluorescence assay
T1 sequence (whole entry): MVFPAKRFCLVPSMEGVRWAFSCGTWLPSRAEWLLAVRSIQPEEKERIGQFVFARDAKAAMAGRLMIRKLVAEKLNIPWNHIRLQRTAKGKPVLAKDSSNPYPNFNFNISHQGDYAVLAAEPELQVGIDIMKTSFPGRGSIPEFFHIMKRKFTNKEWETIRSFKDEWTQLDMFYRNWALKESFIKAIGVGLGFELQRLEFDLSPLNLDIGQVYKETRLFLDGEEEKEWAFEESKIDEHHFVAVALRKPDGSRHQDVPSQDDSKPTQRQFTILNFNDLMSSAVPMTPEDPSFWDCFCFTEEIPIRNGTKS

Bacillus subtilis [6] = test: Antibacterial activity against Bacillus subtilis 168 assessed as disruption of cell membrane integrity at 10 times MIC after 15 mins by Syto9/propidium iodide staining-based BacLight LIVE/DEAD microscopic analysis; assay type: functional, organism-based; conditions: subsp. subtilis str. 168
Bacillus subtilis [7] = test: Antibacterial activity against Bacillus subtilis 168 assessed as growth inhibition after 16 to 20 hrs by resazurin dye-based assay; assay type: functional; conditions: subsp. subtilis str. 168
Procedure, shortened: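 Broth microdilution. Test article from 1 μL DMSO in 50 μL cation-adjusted Mueller Hinton II (bacteria) or RPMI 1640 (fungi), plus ~1×10^3 cfu inoculum in the same medium. Incubated 16–20 h at 30–37 °C (48 h for fungi). MIC scored visually as the first well without growth; resazurin added for imaging.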

Liver microsome = test: Drug metabolism in human liver microsomes assessed as GSH adduct formation at 50 uM after 60 mins by LC-MS/MS analysis in presence of NADPH; assay type: ADME; conditions: 1 h
Staphylococcus aureus = test: Antibacterial activity against Staphylococcus aureus BK2395 in Swiss Webster mouse septicemia model assessed as increase in survival at 50 mg/kg, ip administered 4 to 48 hrs measured 3 times daily for 14 days; assay type: functional, organism-based; design: dose 50 mg/kg
Bacillus subtilis [8] = test: Inhibition of Bacillus subtilis AcpS-PPTase
Procedure, shortened: (§2)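 qHTS fluorescence assay in 50 mM HEPES-Na pH 7.6, 10 mM MgCl2, 0.01% NP-40, 0.01% BSA. Final enzyme 15 nM Sfp or 100 nM AcpS. Enzyme preincubated with compound 15 min at room temperature, then rhodamine-CoA 5 μM and BHQ-2-YbbR 12.5 μM (final) added. Fluorescence (525 ex/598 em) read at start and after 30 min (Sfp) or 60 min (AcpS); the difference gives the rate. Eight concentrations from 3.6 nM to 114 μM, run in triplicate.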

Bacillus subtilis [9] = test: Inhibition of Bacillus subtilis Sfp-PPTase using CoA/apo-ACP as substrate preincubated for 10 mins followed by substrate addition measured after 30 mins by PAGE analysis
Procedure, shortened: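 Compound in DMSO added to Sfp at 26.6 nM (in a 1.33× enzyme solution) in HEPES-Na pH 7.6 with MgCl2, NP-40 and BSA, and held 10 min. Reaction started with rhodamine-CoA and apo-actinorhodin-ACP, each 50 μM in a 4× substrate solution. After 30 min at room temperature, quenched with urea/EDTA and resolved by native 20% PAGE.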

Bacillus subtilis [10] = test: Inhibition of Bacillus subtilis Sfp-PPTase; procedure, shortened: as §2
[11] = Non-competitive inhibition of Bacillus subtilis Sfp-PPTase using CoA/ActACP as substrate preincubated for 10 mins followed by substrate addition measured after 30 mins by HPLC analysis
Bacillus subtilis [12] = test: Reversible inhibition of Bacillus subtilis Sfp-PPTase using rhodamine-CoA/FITC-YbbR as substrate assessed as residual enzyme activity at IC90 preincubated for 30 mins followed by 100 fold dilution and addition of substrate by fluorescence assay

Compound	IC50 [1]	also measured
Cc1cc(C)nc(NC(=C(C#N)C#N)N2CCN(c3cccc(C(F)(F)F)c3)CC2)c1	≥ 114 µM	
Cc1cc(C)nc(NC(=S)N2CCN(c3ncc(C(F)(F)F)cc3Cl)CC2)c1	0.86 µM	IC50 (HepG2): 30 µM; IC50 [2]: 18.6 µM; IC50 (Bacillus subtilis [3]): 36.2 µM
COc1cccc(NC(=S)N2CCN(c3cccc(C(F)(F)F)c3)CC2)n1	1.5 µM	
Cc1ccnc(NC(=S)N2CCCN(c3cccc(C(F)(F)F)c3)CC2)c1	1.6 µM	
COc1ccnc(NC(=S)N2CCN(c3cccc(C(F)(F)F)c3)CC2)c1	1.2 µM	
Cc1ccnc(NC(=S)N2CCN(C)CC2)c1	6.5 µM	
CSC(Cc1ccc(Cl)cc1)C(=O)Nc1ccc(Cl)cc1C(=O)O (configuration not stated)		IC50 [4]: 1.4 µM
Cc1cc(C)nc(NC(=S)N2CCN(Cc3cccc(C(F)(F)F)c3)CC2)c1	11.5 µM	
Cc1ccnc(NC(=S)NCCNc2cccc(C(F)(F)F)c2)c1	≥ 114 µM	
Cc1cc(C)nc(NC(=S)N2CCN(c3cccc(C#N)c3)CC2)c1	1.6 µM	
Cc1cc(C)nc(NC(=S)N2CCN(c3cccc(C(F)(F)F)c3)CC2)c1	0.51 µM	
Cc1cc(C)nc(NC(=S)N2CCN(c3cc(Cl)c(Cl)c(Cl)c3)CC2)c1	0.29 µM	
Nc1ncnc2c1ncn2[C@@H]1O[C@H](COP(=O)(O)O)[C@@H](OP(=O)(O)O)[C@H]1O		inhibition [5]: Active
Cc1ccnc(NC(=S)NC2CN(c3cccc(C(F)(F)F)c3)C2)c1	≥ 114 µM	
Cc1cc(C)nc(NC(=S)N2CCN(c3cccc(Cl)c3Cl)CC2)c1	1.6 µM	
Cetyltrimethylammonium bromide		Activity (Bacillus subtilis [6]): Active; growth inhibition (GI) (Bacillus subtilis [7]): Active
Cc1cc(C)nc(NC(=S)N2CCNCC2)c1	14.5 µM	
Cc1cc(C)nc(NC(=S)N2CCN(c3cc(C(F)(F)F)cc(C(F)(F)F)c3)CC2)c1	0.51 µM	
Cc1cc(C)nc(NC(=S)N2CCN(c3nnc(C(F)(F)F)s3)CC2)c1	1.6 µM	
Cc1cc(C)nc(NC(=S)N2CCN(c3cc(C#N)cc(C#N)c3)CC2)c1	0.65 µM	

Compound	IC50 [1]	also measured
Cc1cc(C)nc(NC(=S)N2CCN(c3ccc(Cl)c(Cl)c3Cl)CC2)c1	0.73 µM	
Cc1cc(C)nc(NC(=S)N2CCN(c3ccc(Cl)cc3C(F)(F)F)CC2)c1	0.58 µM	Drug metabolism (Liver microsome): Not Active; IC50 (HepG2): ≥ 114 µM; IC50 [2]: 10.2 µM; IC50 (Bacillus subtilis [3]): 18.6 µM
COc1cc(OC)cc(N2CCN(C(=S)Nc3cc(C)cc(C)n3)CC2)c1	2 µM	
Cc1ccnc(NC(=O)N2CCN(c3cccc(C(F)(F)F)c3)CC2)c1	≥ 114 µM	IC50 (HepG2): 7 µM; IC50 [2]: ≥ 114 µM; IC50 (Bacillus subtilis [3]): ≥ 114 µM
Cc1ccnc(C(=S)N2CCN(c3cccc(C(F)(F)F)c3)CC2)c1	≥ 114 µM	
Cc1cc(C)nc(NC(=S)N2CCN(c3ccc(Cl)cc3Cl)CC2)c1	1 µM	
Cc1cc(C)nc(NC(=S)N2CCN(c3cc(F)cc(F)c3)CC2)c1	1.3 µM	
FC(F)(F)c1cccc(N2CCN(C(=S)Nc3ccc4cccnc4n3)CC2)c1	1 µM	
FC(F)(F)c1cccc(N2CCN(C(=S)Nc3ccncc3)CC2)c1	≥ 114 µM	
Cc1cc(C)nc(NC(=S)N2CCN(c3ccc(Cl)c(Cl)c3)CC2)c1	0.91 µM	
Cc1ccnc(NC(=S)NCCN(C)c2cccc(C(F)(F)F)c2)c1	≥ 114 µM	
Cc1ccnc(NC(=S)N2CCN(c3cccc(C(F)(F)F)c3)C2)c1	0.81 µM	
FC(F)(F)c1cccc(N2CCN(C(=S)Nc3ccccn3)CC2)c1	0.91 µM	
Cc1ccnc(NC(=N)N2CCN(c3cccc(C(F)(F)F)c3)CC2)c1	≥ 114 µM	
Cc1cc(C)nc(N/C(=N/C#N)N2CCN(c3cccc(C(F)(F)F)c3)CC2)c1	≥ 114 µM	
Cc1ccnc(NC(=S)N2CCN(c3cccc(C(F)(F)F)c3)C[C@@H]2C)c1	11.5 µM	
Cc1cc(C)nc(NC(=S)N2CCN(c3cccc(S(C)(=O)=O)c3)CC2)c1	2.9 µM	
Cc1cc(C)nc(NC(=S)N2CCN(S(=O)(=O)c3cccc(C(F)(F)F)c3)CC2)c1	0.81 µM	
Cc1cc(C)cc(N2CCN(C(=S)Nc3cc(C)cc(C)n3)CC2)c1	1.6 µM	
Cc1cc(C)nc(Nc2nnc(N3CCN(c4cccc(C(F)(F)F)c4)CC3)s2)c1	≥ 114 µM	

Compound	IC50 [1]	also measured
FC(F)(F)c1cccc(N2CCN(C(=S)Nc3ccc4ccccc4n3)CC2)c1	1.5 µM	
CN[C@H](CC(C)C)C(=O)N[C@H]1C(=O)N[C@@H](CC(N)=O)C(=O)N[C@H]2C(=O)N[C@H]3C(=O)N[C@H](C(=O)N[C@H](C(=O)O)c4cc(O)cc(O)c4-c4cc3ccc4O)[C@H](O)c3ccc(c(Cl)c3)Oc3cc2cc(c3O[C@@H]2O[C@H](CO)[C@@H](O)[C@H](O)[C@H]2O[C@H]2C[C@](C)(N)[C@H](O)[C@H](C)O2)Oc2ccc(cc2Cl)[C@H]1O		Activity (Staphylococcus aureus): Active
Cc1ccnc(NC(=S)NC2CCN(c3cccc(C(F)(F)F)c3)CC2)c1	≥ 114 µM	
Cc1cccc(NC(=S)N2CCN(c3cccc(C(F)(F)F)c3)CC2)c1	≥ 114 µM	
COC(=O)c1ccnc(NC(=S)N2CCN(c3cccc(C(F)(F)F)c3)CC2)c1	11.5 µM	
C/N=c1\nc(-c2ccccc2)n(-c2ccccc2)s1		inhibition [5]: Active
Cc1cc(C)nc(NC(=S)N2CCN(c3cc(Cl)cc(Cl)c3)CC2)c1	0.85 µM	
Cc1ccnc(CC(=S)N2CCN(c3cccc(C(F)(F)F)c3)CC2)c1	5.76 µM	
Cc1ccnc(NC(=S)N2CCN(c3ccccc3C(F)(F)F)CC2)c1	0.61 µM	IC50 (HepG2): ≥ 114 µM; IC50 [2]: 10.2 µM; IC50 (Bacillus subtilis [3]): 9.4 µM
Cc1cc(C)nc(NC(=S)N2CCN(c3ccc(C(F)(F)F)cn3)CC2)c1		IC50 (HepG2): 15.8 µM; IC50 [2]: 16.2 µM; IC50 (Bacillus subtilis [3]): 13.2 µM
Cc1ccnc(NC(=S)N2CCN(c3cccc(C(F)(F)F)c3)CC2)c1	0.78 µM	inhibition (Bacillus subtilis [8]): Active; IC50 (HepG2): 14 µM; IC50 [2]: 4.6 µM; inhibition (Bacillus subtilis [9]): Dose-dependent effect; IC50 (Bacillus subtilis [3]): 9.8 µM; inhibition (Bacillus subtilis [10]): Active; IC50 [11]: 0.3 µM; inhibition (Bacillus subtilis [12]): Active
Cc1ccnc(NC(=S)N2CCN(c3cccc(N(C)C)c3)CC2)c1	5.8 µM	
FC(F)(F)c1cccc(N2CCN(C(=S)Nc3cc(C(F)(F)F)ccn3)CC2)c1	≥ 114 µM	
Cc1ccnc(NC(=S)N2CCC(Nc3cccc(C(F)(F)F)c3)CC2)c1	0.81 µM	IC50 (HepG2): ≥ 114 µM; IC50 [2]: 12.9 µM; IC50 (Bacillus subtilis [3]): 13.2 µM
O=C(N[C@H](CO)[C@H](O)c1ccc([N+](=O)[O-])cc1)C(Cl)Cl		Activity (Bacillus subtilis [6]): inactive; growth inhibition (GI) (Bacillus subtilis [7]): Active
Cc1ccnc(NC(=S)Nc2cccc(C(F)(F)F)c2)c1	22.9 µM	
Cc1ccnc(NC(=S)N2CC3CN(c4cccc(C(F)(F)F)c4)CC3C2)c1 (configuration not stated)	0.73 µM	
Cc1ccnc(N(C)C(=S)N2CCN(c3cccc(C(F)(F)F)c3)CC2)c1	≥ 114 µM	
Cc1ccnc(NC(=S)N2CCN(c3ccc(C(F)(F)F)cc3)CC2)c1	1 µM	
